Data from ChEMBL document CHEMBL1932992, “Synthesis and anticonvulsant activity of 1-(8-(benzyloxy)quinolin-2-yl)-6-substituted-4,6-diazaspiro[2,4]heptane-5,7-diones” (Eur J Med Chem, 2012).
Active and inactive are the calls of the source.

These compounds were tested on Mus musculus (assay: Anticonvulsant activity in ip dosed Kunming mouse assessed as protection against maximal electroshock-induced seizure after 0.5 hrs). Conditions: read-out: MED.
Type: functional
Method in brief: (§1)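 Male Kunming mice (20 ± 2.0 g) received ip 30, 100 or 300 mg/kg as a suspension in 0.5% methylcellulose, one to four mice per dose. At 0.5 h and 4.0 h, a 60-Hz, 50-mA current was applied for 0.25 s via corneal electrodes. Protection meant no hindlimb tonic extension. The value is the minimal dose protecting half or more of the mice.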

SMILES	minimal effective dose [mg/kg]
Cc1ccc(N2C(=O)NC3(CC3c3ccc4cccc(OCc5ccccc5)c4n3)C2=O)cc1 (racemic)	100
CC(C)N1C(=O)NC2(CC2c2ccc3cccc(OCc4ccccc4)c3n2)C1=O (racemic)	300
CCCCN1C(=O)NC2(CC2c2ccc3cccc(OCc4ccccc4)c3n2)C1=O (racemic)	300
O=C1NC2(CC2c2ccc3cccc(OCc4ccccc4)c3n2)C(=O)N1c1ccc(C(F)(F)F)cc1 (racemic)	300
O=C1NC(=O)C(c2ccccc2)(c2ccccc2)N1 [PHENYTOIN]	30

The compounds below were run on Mus musculus (assay: Anticonvulsant activity in ip dosed Kunming mouse assessed as protection against subcutaneous pentylenetetrazole-induced seizure after 0.5 hrs). Conditions: read-out: MED.
Type: functional
Method in brief: (§2)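 Male Kunming mice (20 ± 2.0 g) were given ip doses of 30, 100 or 300 mg/kg in 0.5% methylcellulose, one to four mice per dose. They were then challenged with subcutaneous pentylenetetrazole dissolved in 0.9% saline at 0.5 h and 4.0 h. Protection was the absence of even a threshold seizure (a single clonic spasm lasting at least 5 s). The value is the minimal dose active in half or more of the mice.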

SMILES	minimal effective dose [mg/kg]
CCC1(C)CC(=O)NC1=O (centres undefined) [ETHOSUXIMIDE]	100
O=C1NC2(CC2c2ccc3cccc(OCc4ccccc4)c3n2)C(=O)N1c1ccc([N+](=O)[O-])cc1 (racemic)	300
CC(C)N1C(=O)NC2(CC2c2ccc3cccc(OCc4ccccc4)c3n2)C1=O (racemic)	100
O=C1NC2(CC2c2ccc3cccc(OCc4ccccc4)c3n2)C(=O)N1Cc1ccccc1 (racemic)	300

Each compound was assayed on Mus musculus (assay: Anticonvulsant activity in Kunming mouse assessed as protection against subcutaneous pentylenetetrazole-induced seizure at 300 mg/kg, ip after 0.5 hrs). Conditions: not given.
Type: functional, organism-based
Design: dose 300 mg/kg
Method in brief: as §2

SMILES	Activity
Cc1ccc(N2C(=O)NC3(CC3c3ccc4cccc(OCc5ccccc5)c4n3)C2=O)cc1 (racemic)	inactive
CCCCN1C(=O)NC2(CC2c2ccc3cccc(OCc4ccccc4)c3n2)C1=O (racemic)	inactive
O=C1NC2(CC2c2ccc3cccc(OCc4ccccc4)c3n2)C(=O)N1c1ccc(C(F)(F)F)cc1 (racemic)	inactive
O=C1NC(=O)C(c2ccccc2)(c2ccccc2)N1 [PHENYTOIN]	inactive

What follows are compounds tested on Mus musculus (assay: Anticonvulsant activity in ip dosed Kunming mouse assessed as protection against subcutaneous pentylenetetrazole-induced seizure after 4 hrs). Conditions: read-out: MED.
Type: functional
Method in brief: as §2

SMILES	minimal effective dose [mg/kg]
CCC1(C)CC(=O)NC1=O (centres undefined) [ETHOSUXIMIDE]	300
CCCCN1C(=O)NC2(CC2c2ccc3cccc(OCc4ccccc4)c3n2)C1=O (racemic)	300
O=C1NC2(CC2c2ccc3cccc(OCc4ccccc4)c3n2)C(=O)N1c1ccc(C(F)(F)F)cc1 (racemic)	300

The compounds below were run on Mus musculus (assay: Neurotoxicity in Kunming mouse assessed as minimal motor impairment at 300 mg/kg, ip after 4 hrs by rotarod test). Conditions: in vivo.
Type: toxicity, organism-based
Design: dose 300 mg/kg, route intraperitoneal
Method in brief: (§3)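 Rotorod screen in trained male Kunming mice dosed ip at 30, 100 or 300 mg/kg in 0.5% methylcellulose, read at 0.5 h and 4.0 h. Mice were placed on a knurled rod 1 in. in diameter turning at 6 rpm. Impairment was failure to stay on the rod for at least 1 min in each of four trials. The value is the minimal dose affecting half or more of the mice.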

SMILES	Activity
CCC1(C)CC(=O)NC1=O (centres undefined) [ETHOSUXIMIDE]	Non-toxic
O=C1NC2(CC2c2ccc3cccc(OCc4ccccc4)c3n2)C(=O)N1c1ccc([N+](=O)[O-])cc1 (racemic)	Non-toxic
CC(C)N1C(=O)NC2(CC2c2ccc3cccc(OCc4ccccc4)c3n2)C1=O (racemic)	Non-toxic
CCCCN1C(=O)NC2(CC2c2ccc3cccc(OCc4ccccc4)c3n2)C1=O (racemic)	Non-toxic

Each compound was assayed on Mus musculus (assay: Anticonvulsant activity in ip dosed Kunming mouse assessed as protection against maximal electroshock-induced seizure after 4 hrs). Conditions: read-out: MED.
Type: functional
Method in brief: as §1

SMILES	minimal effective dose [mg/kg]
O=C1NC2(CC2c2ccc3cccc(OCc4ccccc4)c3n2)C(=O)N1c1ccc([N+](=O)[O-])cc1 (racemic)	300
CC(C)N1C(=O)NC2(CC2c2ccc3cccc(OCc4ccccc4)c3n2)C1=O (racemic)	100
O=C1NC2(CC2c2ccc3cccc(OCc4ccccc4)c3n2)C(=O)N1Cc1ccccc1 (racemic)	300
O=C1NC2(CC2c2ccc3cccc(OCc4ccccc4)c3n2)C(=O)N1c1ccc(C(F)(F)F)cc1 (racemic)	300
O=C1NC(=O)C(c2ccccc2)(c2ccccc2)N1 [PHENYTOIN]	30

What follows are compounds tested on Mus musculus (assay: Anticonvulsant activity in Kunming mouse assessed as protection against subcutaneous pentylenetetrazole-induced seizure at 300 mg/kg, ip after 4 hrs). Conditions: not given.
Type: functional, organism-based
Design: dose 300 mg/kg
Method in brief: as §2

SMILES	Activity
O=C1NC2(CC2c2ccc3cccc(OCc4ccccc4)c3n2)C(=O)N1c1ccc([N+](=O)[O-])cc1 (racemic)	inactive
Cc1ccc(N2C(=O)NC3(CC3c3ccc4cccc(OCc5ccccc5)c4n3)C2=O)cc1 (racemic)	inactive
CC(C)N1C(=O)NC2(CC2c2ccc3cccc(OCc4ccccc4)c3n2)C1=O (racemic)	inactive
O=C1NC2(CC2c2ccc3cccc(OCc4ccccc4)c3n2)C(=O)N1Cc1ccccc1 (racemic)	inactive
O=C1NC(=O)C(c2ccccc2)(c2ccccc2)N1 [PHENYTOIN]	inactive

Each compound was assayed on Mus musculus (assay: Anticonvulsant activity in Kunming mouse assessed as protection against maximal electroshock-induced seizure at 300 mg/kg, ip after 0.5 hrs). Conditions: not given.
Type: functional, organism-based
Design: dose 300 mg/kg
Method in brief: as §1

SMILES	Activity
CCC1(C)CC(=O)NC1=O (centres undefined) [ETHOSUXIMIDE]	inactive
O=C1NC2(CC2c2ccc3cccc(OCc4ccccc4)c3n2)C(=O)N1c1ccc([N+](=O)[O-])cc1 (racemic)	inactive
O=C1NC2(CC2c2ccc3cccc(OCc4ccccc4)c3n2)C(=O)N1Cc1ccccc1 (racemic)	inactive

What follows are compounds tested on Mus musculus (assay: Neurotoxicity in Kunming mouse assessed as minimal motor impairment at 300 mg/kg, ip after 0.5 hrs by rotarod test). Conditions: in vivo.
Type: toxicity, organism-based
Design: dose 300 mg/kg, route intraperitoneal
Method in brief: as §3

SMILES	Activity
CCC1(C)CC(=O)NC1=O (centres undefined) [ETHOSUXIMIDE]	Non-toxic
O=C1NC2(CC2c2ccc3cccc(OCc4ccccc4)c3n2)C(=O)N1c1ccc([N+](=O)[O-])cc1 (racemic)	Non-toxic
Cc1ccc(N2C(=O)NC3(CC3c3ccc4cccc(OCc5ccccc5)c4n3)C2=O)cc1 (racemic)	Non-toxic
CC(C)N1C(=O)NC2(CC2c2ccc3cccc(OCc4ccccc4)c3n2)C1=O (racemic)	Non-toxic
O=C1NC2(CC2c2ccc3cccc(OCc4ccccc4)c3n2)C(=O)N1Cc1ccccc1 (racemic)	Non-toxic
CCCCN1C(=O)NC2(CC2c2ccc3cccc(OCc4ccccc4)c3n2)C1=O (racemic)	Non-toxic
O=C1NC2(CC2c2ccc3cccc(OCc4ccccc4)c3n2)C(=O)N1c1ccc(C(F)(F)F)cc1 (racemic)	Non-toxic

Each compound was assayed on Mus musculus (assay: Anticonvulsant activity in ip dosed Kunming mouse assessed as protection against maximal electroshock-induced seizure). Conditions: not given.
Type: functional

SMILES	ED50 [mg/kg]
NC(=O)N1c2ccccc2C=Cc2ccccc21 [CARBAMAZEPINE]	8.8
CCC1(c2ccccc2)C(=O)NC(=O)NC1=O [PHENOBARBITAL]	21.8

The compounds below were run on Mus musculus (assay: Anticonvulsant activity in Kunming mouse assessed as protection against maximal electroshock-induced seizure at 300 mg/kg, ip after 4 hrs). Conditions: not given.
Type: functional, organism-based
Design: dose 300 mg/kg
Method in brief: as §1

SMILES	Activity
CCC1(C)CC(=O)NC1=O (centres undefined) [ETHOSUXIMIDE]	inactive
Cc1ccc(N2C(=O)NC3(CC3c3ccc4cccc(OCc5ccccc5)c4n3)C2=O)cc1 (racemic)	inactive
CCCCN1C(=O)NC2(CC2c2ccc3cccc(OCc4ccccc4)c3n2)C1=O (racemic)	inactive

These compounds were tested on Mus musculus (assay: Anticonvulsant activity in ip dosed Kunming mouse assessed as protection against subcutaneous pentylenetetrazole-induced seizure). Conditions: not given.
Type: functional
Method in brief: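 Median effective dose in male Kunming mice, groups of 10, given a range of ip doses until at least three points fell between 10–90% seizure protection.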

SMILES	ED50 [mg/kg]
NC(=O)N1c2ccccc2C=Cc2ccccc21 [CARBAMAZEPINE]	> 100
CCC1(c2ccccc2)C(=O)NC(=O)NC1=O [PHENOBARBITAL]	13.2
O=C1NC(=O)C(c2ccccc2)(c2ccccc2)N1 [PHENYTOIN]	> 300
CCCC(CCC)C(=O)[O-].[Na+] [VALPROATE SODIUM]	149
